This is an account of results in ChEMBL document CHEMBL3774321, “Systematic diversification of benzylidene heterocycles yields novel inhibitor scaffolds selective for Dyrk1A, Clk1 and CK2” (Eur J Med Chem, 2016).

For data set [1], the target named is T1, Myosin light chain kinase 2, skeletal/cardiac muscle (Homo sapiens, UniProt Q9H1R3). Put plainly: Inhibition of full length recombinant human N-terminal GST-tagged skeletal MYLK2 expressed in baculovirus expression system at 1 uM by lantha screen kinase binding assay relative to control. Put shortly:
(§1)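 Binding-displacement format: the compound competes with an Alexa Fluor-conjugated tracer for binding to the kinase ATP site, rather than a peptide phosphorylation read-out.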

Data set [2] addresses Homeodomain-interacting protein kinase 1 (Homo sapiens) (UniProt Q86Z02). The data set is described as follows: Inhibition of recombinant human N-terminal GST-tagged HIPK1 expressed in baculovirus expression system at 1 uM by lantha screen kinase binding assay relative to control. The method, boiled down:
as §1

In data set [3] the target is Dual specificity tyrosine-phosphorylation-regulated kinase 3 (Homo sapiens) (UniProt O43781). Put plainly: Inhibition of full length recombinant human GST-tagged DYRK3 expressed in baculovirus expression system at 1 uM by lantha screen kinase binding assay relative to control.
Dual specificity tyrosine-phosphorylation-regulated kinase 3 (Homo sapiens), sequence (O43781 whole entry): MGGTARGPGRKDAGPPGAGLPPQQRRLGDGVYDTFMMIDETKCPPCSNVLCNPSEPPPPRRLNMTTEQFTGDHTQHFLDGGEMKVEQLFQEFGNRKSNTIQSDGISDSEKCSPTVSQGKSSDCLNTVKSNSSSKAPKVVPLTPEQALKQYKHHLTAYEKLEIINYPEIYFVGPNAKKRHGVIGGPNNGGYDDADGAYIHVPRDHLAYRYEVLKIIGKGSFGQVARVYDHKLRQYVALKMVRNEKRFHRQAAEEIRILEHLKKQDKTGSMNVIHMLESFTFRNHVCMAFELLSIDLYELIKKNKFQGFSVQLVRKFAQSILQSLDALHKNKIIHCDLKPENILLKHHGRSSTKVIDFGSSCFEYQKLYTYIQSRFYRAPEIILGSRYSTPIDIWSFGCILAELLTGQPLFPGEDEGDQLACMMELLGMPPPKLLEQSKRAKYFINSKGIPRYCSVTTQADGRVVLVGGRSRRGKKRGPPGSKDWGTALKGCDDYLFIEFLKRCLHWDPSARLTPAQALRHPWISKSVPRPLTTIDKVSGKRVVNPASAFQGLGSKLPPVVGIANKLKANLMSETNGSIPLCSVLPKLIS
The target of data set [4] is T1, Myosin light chain kinase 2, skeletal/cardiac muscle. Put plainly: Inhibition of full length recombinant human N-terminal GST-tagged MLCK expressed in baculovirus expression system by lantha screen kinase binding assay. Put shortly: as §1
The target of data set [5] is Serine/threonine-protein kinase D2 (Homo sapiens) (UniProt Q9BZL6). The data set is described as follows: Inhibition of full length recombinant human GST-tagged PRKD2 expressed in baculovirus expression system at 1 uM by lantha screen kinase binding assay relative to control.
Data set [6] deals with Serine/threonine-protein kinase pim-1 (Homo sapiens, UniProt P11309). The data set is described as follows: Inhibition of PIM1 (unknown origin). The method, boiled down: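 Calculated from means of duplicates differing by less than 7%.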
Data set [7] addresses Mitogen-activated protein kinase 14 (Homo sapiens) (UniProt Q16539). The data set is described as follows: Inhibition of full length recombinant human GST-tagged MAPK14 expressed in Escherichia coli at 1 uM by lantha screen kinase binding assay relative to control.
The target of data set [8] is Serine/threonine-protein kinase 26 (Homo sapiens) (UniProt Q9P289). The data set is described as follows: Inhibition of full length recombinant human GST-tagged MST4 expressed in baculovirus expression system at 1 uM by lantha screen kinase binding assay relative to control.
Data set [9] deals with Cyclin-dependent kinase 5/CDK5 activator 1 (Homo sapiens) (UniProt Q00535+Q15078). Put plainly: Inhibition of full length recombinant human GST-tagged, His-tagged CDK5/p25 expressed in baculovirus expression system at 1 uM by lantha screen kinase binding assay.
The target of data set [10] is Calcium/calmodulin-dependent protein kinase type II subunit alpha (Homo sapiens) (UniProt Q9UQM7). The data set is described as follows: Inhibition of full length recombinant human His-tagged CAMK2A expressed in baculovirus expression system at 1 uM by lantha screen kinase binding assay relative to control.
Calcium/calmodulin-dependent protein kinase type II subunit alpha (Homo sapiens), sequence (Q9UQM7 whole entry): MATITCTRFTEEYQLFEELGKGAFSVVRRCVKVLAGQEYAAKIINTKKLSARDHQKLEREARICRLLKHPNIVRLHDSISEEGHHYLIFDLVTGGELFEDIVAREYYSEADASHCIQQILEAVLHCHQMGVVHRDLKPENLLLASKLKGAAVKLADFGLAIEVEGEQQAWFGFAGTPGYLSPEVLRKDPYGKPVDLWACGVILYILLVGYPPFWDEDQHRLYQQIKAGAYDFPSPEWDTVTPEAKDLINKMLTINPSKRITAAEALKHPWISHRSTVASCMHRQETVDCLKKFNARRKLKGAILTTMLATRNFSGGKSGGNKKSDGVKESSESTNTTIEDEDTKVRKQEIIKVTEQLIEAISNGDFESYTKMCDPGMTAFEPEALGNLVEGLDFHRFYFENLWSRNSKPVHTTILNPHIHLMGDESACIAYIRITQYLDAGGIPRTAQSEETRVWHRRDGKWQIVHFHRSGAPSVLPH
Data set [11] has as its target Proto-oncogene tyrosine-protein kinase ROS (Homo sapiens) (UniProt P08922). The data set is described as follows: Inhibition of recombinant human GST-tagged ROS1 expressed in baculovirus expression system at 1 uM by lantha screen kinase binding assay relative to control. The method, boiled down:
as §1

For data set [12], the target named is MAP kinase-interacting serine/threonine-protein kinase 2 (Homo sapiens) (UniProt Q9HBH9). The data set is described as follows: Inhibition of full length recombinant human N-terminal GST-tagged MKNK2 expressed in insect cells at 1 uM by lantha screen kinase binding assay relative to control. Put shortly:
as §1

The target of data set [13] is T2, Dual specificity protein kinase CLK3 (Homo sapiens, UniProt P49761). The data set is described as follows: Inhibition of recombinant human GST-tagged CLK3 expressed in baculovirus expression system by lantha screen kinase binding assay. Put shortly: as §1
The target of data set [14] is Glycogen synthase kinase-3 beta (Homo sapiens) (UniProt P49841). The data set is described as follows: Inhibition of full length recombinant human His-tagged GSK3beta expressed in baculovirus expression system at 1 uM by lantha screen kinase binding assay relative to control. The method, boiled down:
as §1

Data set [15] deals with T3, Dual specificity protein kinase CLK4 (Homo sapiens, UniProt Q9HAZ1). The note with it: 1 uM.
T3 sequence (Q9HAZ1 whole entry, looked up): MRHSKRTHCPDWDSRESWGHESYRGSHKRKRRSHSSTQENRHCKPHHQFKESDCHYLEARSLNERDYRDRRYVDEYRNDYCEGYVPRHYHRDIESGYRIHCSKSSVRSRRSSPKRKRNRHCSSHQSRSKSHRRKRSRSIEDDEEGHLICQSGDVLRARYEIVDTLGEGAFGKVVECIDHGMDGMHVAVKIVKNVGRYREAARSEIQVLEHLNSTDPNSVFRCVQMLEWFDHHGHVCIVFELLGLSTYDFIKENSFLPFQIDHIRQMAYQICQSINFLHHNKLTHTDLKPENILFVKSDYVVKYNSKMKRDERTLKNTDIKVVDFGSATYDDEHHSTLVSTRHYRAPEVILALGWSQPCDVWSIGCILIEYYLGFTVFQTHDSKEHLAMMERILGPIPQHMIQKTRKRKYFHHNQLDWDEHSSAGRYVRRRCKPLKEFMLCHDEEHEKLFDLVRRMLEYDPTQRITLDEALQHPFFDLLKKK
The target of data set [16] is cAMP-dependent protein kinase catalytic subunit alpha (Homo sapiens) (UniProt P17612). Put plainly: Inhibition of recombinant human His-tagged PRKACA expressed in Escherichia coli at 1 uM by lantha screen kinase binding assay relative to control. Put shortly: as §1
The target in data set [17] is T2, Dual specificity protein kinase CLK3. Put plainly: Inhibition of recombinant human GST-tagged CLK3 expressed in baculovirus expression system at 1 uM by lantha screen kinase binding assay relative to control. Put shortly:
as §1

Data set [18] addresses MAP kinase-interacting serine/threonine-protein kinase 1 (Homo sapiens) (UniProt Q9BUB5). Put plainly: Inhibition of full length recombinant human N-terminal GST-tagged MKNK1 expressed in insect cells at 1 uM by lantha screen kinase binding assay relative to control. Put shortly: as §1
The target in data set [19] is Dual specificity tyrosine-phosphorylation-regulated kinase 4 (Homo sapiens) (UniProt Q9NR20). The data set is described as follows: Inhibition of full length recombinant human GST-tagged DYRK4 expressed in baculovirus expression system at 5 uM by lantha screen kinase binding assay relative to control.
Data set [20] addresses Epidermal growth factor receptor (Homo sapiens, UniProt P00533). Put plainly: Inhibition of recombinant human GST-tagged EGFR expressed in baculovirus expression system at 5 uM by lantha screen kinase binding assay relative to control. The method, boiled down: as §1
Data set [21] deals with Dual specificity protein kinase CLK2 (Homo sapiens) (UniProt P49760). Put plainly: Inhibition of recombinant human GST-tagged CLK2 expressed in baculovirus expression system at 5 uM by lantha screen kinase binding assay relative to control. Put shortly: as §1
Dual specificity protein kinase CLK2 (Homo sapiens), sequence (P49760 whole entry, looked up): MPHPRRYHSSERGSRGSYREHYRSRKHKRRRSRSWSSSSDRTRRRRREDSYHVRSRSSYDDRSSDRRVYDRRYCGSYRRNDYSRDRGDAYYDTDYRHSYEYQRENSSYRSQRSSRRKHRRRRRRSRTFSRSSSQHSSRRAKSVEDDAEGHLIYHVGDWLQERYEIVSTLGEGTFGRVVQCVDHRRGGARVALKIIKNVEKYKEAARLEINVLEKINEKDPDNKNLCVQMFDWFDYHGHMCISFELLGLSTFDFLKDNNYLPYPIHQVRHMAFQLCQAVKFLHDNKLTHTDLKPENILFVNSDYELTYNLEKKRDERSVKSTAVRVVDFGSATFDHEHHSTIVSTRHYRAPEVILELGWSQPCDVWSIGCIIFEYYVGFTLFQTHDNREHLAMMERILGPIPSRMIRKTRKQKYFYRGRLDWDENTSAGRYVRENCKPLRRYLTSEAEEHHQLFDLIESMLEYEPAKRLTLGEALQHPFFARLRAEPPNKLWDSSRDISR
For data set [22], the target named is Mitogen-activated protein kinase kinase kinase 9 (Homo sapiens) (UniProt P80192). The data set is described as follows: Inhibition of recombinant human GST-tagged MAP3K9 expressed in baculovirus expression system at 5 uM by lantha screen kinase binding assay relative to control. Put shortly: as §1
The target in data set [23] is T1, Myosin light chain kinase 2, skeletal/cardiac muscle. The data set is described as follows: Inhibition of full length recombinant human N-terminal GST-tagged skeletal MYLK2 expressed in baculovirus expression system at 5 uM by lantha screen kinase binding assay relative to control. Put shortly: as §1
In data set [24] the target is Casein kinase I isoform gamma-2 (Homo sapiens) (UniProt P78368). Put plainly: Inhibition of full length recombinant human His-tagged CSNK1G2 expressed in baculovirus expression system at 5 uM by lantha screen kinase binding assay relative to control. Put shortly:
as §1

In data set [25] the target is Casein kinase I isoform epsilon (Homo sapiens) (UniProt P49674). The data set is described as follows: Inhibition of full length recombinant human His-tagged CSNK1E expressed in baculovirus expression system at 5 uM by lantha screen kinase binding assay relative to control.
Data set [26] addresses Mitogen-activated protein kinase 8 (Homo sapiens) (UniProt P45983). The data set is described as follows: Inhibition of full length recombinant human His-tagged MAPK8 expressed in baculovirus expression system at 5 uM by lantha screen kinase binding assay relative to control. Put shortly: as §1
Data set [27] concerns the target T3, Dual specificity protein kinase CLK4. Conditions: 5 uM.
The target in data set [28] is Dual specificity tyrosine-phosphorylation-regulated kinase 3 (Homo sapiens) (UniProt O43781). Put plainly: Inhibition of full length recombinant human GST-tagged DYRK3 expressed in baculovirus expression system at 5 uM by lantha screen kinase binding assay relative to control.
The target in data set [29] is Myosin light chain kinase, smooth muscle (Homo sapiens) (UniProt Q15746). Put plainly: Inhibition of recombinant human GST-tagged MYLK expressed in baculovirus expression system at 5 uM by lantha screen kinase binding assay relative to control. Put shortly:
as §1

Another data set deals with Plasma. Put plainly: Metabolic stability in rat plasma assessed as drug degradation at 1 uM after 120 mins by LC-MS/MS analysis. It is filed as ADME, cell-free. Conditions: 2 h. The method, boiled down: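 Compound (1 µM) in pooled heparinised rat plasma at 37 °C, sampled at 0, 5, 15, 30, 60 and 120 min. Reaction stopped with 5 volumes of cold acetonitrile containing internal standard. Remaining compound was measured by LC-MS/MS; means of two experiments.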

The source made the active and inactive calls. The rule behind the calls is not given here.

T1 sequence (Q9H1R3 whole entry): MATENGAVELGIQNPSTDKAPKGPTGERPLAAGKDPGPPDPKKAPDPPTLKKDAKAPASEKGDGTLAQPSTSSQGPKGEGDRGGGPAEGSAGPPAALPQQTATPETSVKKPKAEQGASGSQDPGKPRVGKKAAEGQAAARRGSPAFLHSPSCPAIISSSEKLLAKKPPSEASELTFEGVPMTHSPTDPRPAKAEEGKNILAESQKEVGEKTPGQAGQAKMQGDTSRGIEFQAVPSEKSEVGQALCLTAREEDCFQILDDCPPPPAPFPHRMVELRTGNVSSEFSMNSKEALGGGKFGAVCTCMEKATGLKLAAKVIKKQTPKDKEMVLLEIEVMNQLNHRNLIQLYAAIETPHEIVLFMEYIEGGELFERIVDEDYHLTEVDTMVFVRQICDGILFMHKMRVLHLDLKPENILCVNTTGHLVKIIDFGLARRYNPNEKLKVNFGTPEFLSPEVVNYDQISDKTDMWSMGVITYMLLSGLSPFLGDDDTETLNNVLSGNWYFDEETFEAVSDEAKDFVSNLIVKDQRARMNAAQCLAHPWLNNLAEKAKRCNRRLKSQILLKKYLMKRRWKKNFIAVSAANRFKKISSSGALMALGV
Homeodomain-interacting protein kinase 1 (Homo sapiens), sequence (Q86Z02 whole entry, looked up): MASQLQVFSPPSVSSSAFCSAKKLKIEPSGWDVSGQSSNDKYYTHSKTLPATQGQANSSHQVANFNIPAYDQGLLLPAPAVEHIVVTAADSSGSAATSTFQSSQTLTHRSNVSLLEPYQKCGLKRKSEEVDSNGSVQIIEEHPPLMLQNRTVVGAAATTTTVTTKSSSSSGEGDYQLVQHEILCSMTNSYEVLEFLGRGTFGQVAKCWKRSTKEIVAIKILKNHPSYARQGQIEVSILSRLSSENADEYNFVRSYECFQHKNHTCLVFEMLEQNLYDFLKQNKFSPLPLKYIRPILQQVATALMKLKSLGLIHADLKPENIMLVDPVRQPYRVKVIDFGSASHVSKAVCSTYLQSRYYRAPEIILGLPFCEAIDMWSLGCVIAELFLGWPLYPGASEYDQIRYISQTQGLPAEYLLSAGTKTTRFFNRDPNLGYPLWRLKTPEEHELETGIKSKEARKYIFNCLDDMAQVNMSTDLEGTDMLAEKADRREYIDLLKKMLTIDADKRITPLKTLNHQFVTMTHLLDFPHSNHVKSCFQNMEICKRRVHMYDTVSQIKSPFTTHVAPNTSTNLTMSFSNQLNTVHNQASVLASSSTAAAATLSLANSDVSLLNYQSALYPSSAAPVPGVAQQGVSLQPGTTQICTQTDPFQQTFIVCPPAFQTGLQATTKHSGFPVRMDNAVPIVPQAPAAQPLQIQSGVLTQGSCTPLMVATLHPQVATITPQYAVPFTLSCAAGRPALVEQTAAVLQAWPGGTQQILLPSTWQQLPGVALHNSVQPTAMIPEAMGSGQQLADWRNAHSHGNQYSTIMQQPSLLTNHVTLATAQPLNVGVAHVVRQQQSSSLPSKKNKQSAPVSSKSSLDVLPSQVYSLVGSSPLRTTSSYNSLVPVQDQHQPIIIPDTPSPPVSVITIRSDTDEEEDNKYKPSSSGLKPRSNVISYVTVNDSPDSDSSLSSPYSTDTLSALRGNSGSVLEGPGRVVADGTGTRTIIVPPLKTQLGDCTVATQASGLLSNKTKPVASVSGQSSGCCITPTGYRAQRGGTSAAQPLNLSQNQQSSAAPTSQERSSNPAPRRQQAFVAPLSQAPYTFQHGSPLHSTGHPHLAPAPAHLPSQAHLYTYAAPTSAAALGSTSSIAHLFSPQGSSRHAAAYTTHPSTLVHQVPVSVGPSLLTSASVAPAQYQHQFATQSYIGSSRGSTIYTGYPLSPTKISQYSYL
MAP kinase-interacting serine/threonine-protein kinase 2 (Homo sapiens), sequence (Q9HBH9 whole entry, looked up): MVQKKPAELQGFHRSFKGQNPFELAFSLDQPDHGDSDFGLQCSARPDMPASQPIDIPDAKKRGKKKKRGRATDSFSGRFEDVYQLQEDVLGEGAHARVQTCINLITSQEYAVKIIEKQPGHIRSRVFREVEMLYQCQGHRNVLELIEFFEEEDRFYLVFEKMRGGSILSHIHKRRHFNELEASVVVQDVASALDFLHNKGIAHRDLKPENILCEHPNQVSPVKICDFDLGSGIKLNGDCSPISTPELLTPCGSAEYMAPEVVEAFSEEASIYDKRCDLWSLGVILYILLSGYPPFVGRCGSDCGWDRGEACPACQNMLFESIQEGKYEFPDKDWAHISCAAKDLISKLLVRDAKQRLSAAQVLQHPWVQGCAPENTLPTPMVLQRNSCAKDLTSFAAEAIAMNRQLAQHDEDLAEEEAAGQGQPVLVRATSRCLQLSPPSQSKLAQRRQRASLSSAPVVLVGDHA
Mitogen-activated protein kinase 8 (Homo sapiens), sequence (P45983 whole entry): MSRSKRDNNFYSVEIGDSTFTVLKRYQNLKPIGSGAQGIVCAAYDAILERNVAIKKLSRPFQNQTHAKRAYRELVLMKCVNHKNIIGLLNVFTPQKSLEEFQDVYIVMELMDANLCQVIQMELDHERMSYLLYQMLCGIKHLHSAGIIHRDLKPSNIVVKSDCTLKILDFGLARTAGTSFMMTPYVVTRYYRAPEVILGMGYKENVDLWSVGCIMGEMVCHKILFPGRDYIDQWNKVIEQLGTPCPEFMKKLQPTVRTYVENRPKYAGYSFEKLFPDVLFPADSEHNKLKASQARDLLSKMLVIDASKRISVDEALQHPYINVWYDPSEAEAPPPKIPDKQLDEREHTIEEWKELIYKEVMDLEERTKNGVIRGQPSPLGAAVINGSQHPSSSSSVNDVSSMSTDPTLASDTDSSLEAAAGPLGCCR

As usually defined, the inhibition is the percentage by which the read-out fell short of the control. Broadly, the IC50 is the midpoint of a concentration-inhibition curve. In the case of `O=C1NC(=S)S/C1=C\c1ccc2ncccc2c1`, the inhibition in data set [1] was determined as 35%; in [2] it was 33%; in data set [3], 84%; in data set [5], 19%; in [7], 6%; in data set [10] it was 7%. Further, the inhibition is 5% in [11]; 34% in data set [12]; 10% in data set [14]; 97% in [15]; 95% in data set [17]; 44% in data set [18]. The IC50 in [4] was 157 nM; in data set [6] it was 103 nM; in data set [13] it was 86.6 nM. The inhibition entry in data set [8], in data set [9] and in data set [16] was “inactive” in each case.
`O=C1NC(=S)S/C1=C\c1ccc2ncsc2c1`: the inhibition result in data set [19], in data set [20], in [22], in [23], in data set [24] and in [25] was “inactive” throughout. The inhibition result in data set [29] was “inactive”. The inhibition in [21] came to 65%; in data set [26], 14%; in [27], 98%; in data set [28], 7%.
As for `CC1C/C(=C\c2ccc3c(c2)CCO3)C(=O)O1` (stereo not given), the Stability entry in the data set on Plasma is recorded as “Stable”.
